The target in one data set is Cannabinoid receptor 1 (Homo sapiens, UniProt P21554). Description: biochemical. In kind it is cell-based, HEK293.
The next data set is filed under the species Homo sapiens. Description: Selectivity index, ratio of Ki for human recombinant CB1 receptor to Ki for human recombinant CB2 receptor.
The target of the next data set is Cannabinoid receptor 2 (Homo sapiens, UniProt P34972). The data set can be described thus: Displacement of [3H]CP-55940 from human recombinant CB2 receptor expressed in HEK cells. It is filed as cell-based, HEK293. For orientation: In a radioligand displacement assay an active substance lowers the binding of a labelled ligand.
In data set [1] the test system is Mus musculus. The data set can be described thus: Antinociceptive activity in mouse assessed as reduction of formalin-induced nocifensive response at 3 mg/kg, ip administered 15 mins before formalin challenge measured second phase of 20 to 60 mins. In kind it is functional, organism-based. Also on record: dose 3 mg/kg. The procedure, abridged:
(§1)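 Mice received compound ip at 1, 3 or 6 mg/kg (or vehicle) 15 min before formalin (1.25% in saline, 30 μL) was injected into the dorsal hindpaw. An observer blind to treatment timed lifting, favoring, licking, shaking and flinching of the injected paw over 0–10 min (early phase) and 20–60 min (late phase). n = 8–10 per group, one treatment per animal. Means ± SEM, ANOVA with Dunnett's test.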

Data set [2] in a line: Cytotoxicity against human HepG2 cells assessed as cell viability at 1 uM after 72 hrs by MTT assay. In kind it is cell-based. The note with it: read-out: Activity. The procedure, abridged:
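HepG2 cells in DMEM with 10% FBS at 37 °C and 5% CO2 were seeded at 1 × 10⁵ per well and left to attach for 24 h. Compound was added at 1 μM final, diluted from a 1 mM DMSO stock, for 72 h. MTT was then added for 4 h at 37 °C, formazan was dissolved in DMSO and read at 540 nm. Viability = A(test)/A(medium-only control) × 100.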

The subject of data set [3] is Mus musculus. Description: Antinociceptive activity in mouse assessed as reduction of formalin-induced nocifensive response at 3 mg/kg, ip administered 15 mins before formalin challenge measured first phase of 0 to 10 mins in presence of CB2 receptor antagonist 1 mg/kg, ip of AM630. It is filed as functional, organism-based. The procedure, abridged:
(§2)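 Formalin paw test in mice. AM630 (1 mg/kg, ip) was given 5 min before the compound, and the compound was given ip 15 min before intraplantar-dorsal formalin (1.25% in saline, 30 μL). A blinded observer timed paw lifting, favoring, licking, shaking and flinching at 0–10 and 20–60 min. n = 8–10 per group. Means ± SEM, ANOVA with Dunnett's test.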

The subject of a further data set is COS-7. The data set can be described thus: Inhibition of MAGL in african green monkey COS7 cells assessed as [14C]-2-arachidonoyl-glycerol hydrolysis up to 10 uM. It is filed as cell-based. As to conditions: Chlorocebus aethiops. The procedure, abridged:
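COS-7 cell MAGL-like activity measured as hydrolysis of [¹⁴C]-2-arachidonoyl-glycerol, with compound tested at 0.1, 1, 5 and 10 μM.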

Data set [4] deals with Mus musculus. The data set can be described thus: Antinociceptive activity in mouse assessed as reduction of formalin-induced nocifensive response at 3 mg/kg, ip administered 15 mins before formalin challenge measured first phase of 0 to 10 mins. It is filed as functional, organism-based. Also on record: dose 3 mg/kg. The procedure, abridged: as §1
The target in data set [5] is T1, Fatty-acid amide hydrolase 1 (Rattus norvegicus) (UniProt P97612).
T1 sequence (whole entry): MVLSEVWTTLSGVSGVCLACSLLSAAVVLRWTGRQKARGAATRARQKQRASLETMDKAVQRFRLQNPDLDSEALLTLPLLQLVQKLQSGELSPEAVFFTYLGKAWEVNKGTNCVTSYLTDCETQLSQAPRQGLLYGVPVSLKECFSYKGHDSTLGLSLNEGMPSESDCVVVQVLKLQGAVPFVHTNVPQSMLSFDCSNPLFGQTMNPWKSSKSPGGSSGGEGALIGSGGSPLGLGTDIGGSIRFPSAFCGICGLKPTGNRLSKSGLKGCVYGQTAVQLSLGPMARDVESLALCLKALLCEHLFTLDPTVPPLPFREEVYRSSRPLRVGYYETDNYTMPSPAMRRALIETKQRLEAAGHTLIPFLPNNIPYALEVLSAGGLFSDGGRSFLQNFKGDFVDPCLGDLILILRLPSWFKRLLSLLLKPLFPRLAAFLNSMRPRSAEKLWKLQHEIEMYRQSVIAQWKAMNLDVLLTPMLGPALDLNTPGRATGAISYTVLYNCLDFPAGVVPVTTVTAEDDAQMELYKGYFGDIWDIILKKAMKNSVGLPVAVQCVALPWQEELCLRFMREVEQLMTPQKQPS
The data set can be described thus: Inhibition of rat brain FAAH assessed as [14C]-anandamide hydrolysis up to 10 uM. The procedure, abridged:
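Hydrolysis of [¹⁴C]-anandamide by rat brain FAAH-like activity, with compound at 0.1, 1, 5 and 10 μM.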

Data set [6] has as its system Mus musculus. Description: Antinociceptive activity in ip dosed mouse assessed as reduction of formalin-induced nocifensive response administered 15 mins before formalin challenge measured first phase of 0 to 10 mins. In kind it is functional. As to conditions: read-out: MED. The procedure, abridged:
as §1

The subject of data set [7] is Mus musculus. The data set can be described thus: Antinociceptive activity in mouse assessed as reduction of formalin-induced nocifensive response at 6 mg/kg, ip administered 15 mins before formalin challenge measured second phase of 20 to 60 mins in presence of CB2 receptor antagonist 1 mg/kg, ip of AM630. In kind it is functional, organism-based. The procedure, abridged:
as §2

In data set [8] the test system is Mus musculus. The data set can be described thus: Antinociceptive activity in mouse assessed as reduction of formalin-induced nocifensive response at 6 mg/kg, ip administered 15 mins before formalin challenge measured second phase of 20 to 60 mins. It is filed as functional, organism-based. Also on record: dose 6 mg/kg. The procedure, abridged: as §1

Each structure is given as a SMILES string. Calls of active or inactive are those of the source. The calls are words filed in the database; no cut-off is given here.

Cannabinoid receptor 1, sequence (P21554 whole entry): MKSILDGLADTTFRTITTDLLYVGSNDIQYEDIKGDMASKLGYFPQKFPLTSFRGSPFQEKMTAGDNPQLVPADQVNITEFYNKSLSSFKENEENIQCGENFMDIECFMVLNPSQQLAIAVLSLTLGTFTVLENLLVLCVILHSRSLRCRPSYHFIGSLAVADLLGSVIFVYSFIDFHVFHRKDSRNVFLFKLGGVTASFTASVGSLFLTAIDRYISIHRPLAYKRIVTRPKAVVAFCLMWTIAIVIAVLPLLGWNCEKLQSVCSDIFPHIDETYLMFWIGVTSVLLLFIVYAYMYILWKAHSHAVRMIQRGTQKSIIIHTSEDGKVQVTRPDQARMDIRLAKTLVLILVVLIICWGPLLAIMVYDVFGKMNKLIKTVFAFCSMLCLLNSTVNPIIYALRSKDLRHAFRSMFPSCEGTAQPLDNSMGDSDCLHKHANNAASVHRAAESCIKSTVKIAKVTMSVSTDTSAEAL
Cannabinoid receptor 2, sequence (P34972 whole entry): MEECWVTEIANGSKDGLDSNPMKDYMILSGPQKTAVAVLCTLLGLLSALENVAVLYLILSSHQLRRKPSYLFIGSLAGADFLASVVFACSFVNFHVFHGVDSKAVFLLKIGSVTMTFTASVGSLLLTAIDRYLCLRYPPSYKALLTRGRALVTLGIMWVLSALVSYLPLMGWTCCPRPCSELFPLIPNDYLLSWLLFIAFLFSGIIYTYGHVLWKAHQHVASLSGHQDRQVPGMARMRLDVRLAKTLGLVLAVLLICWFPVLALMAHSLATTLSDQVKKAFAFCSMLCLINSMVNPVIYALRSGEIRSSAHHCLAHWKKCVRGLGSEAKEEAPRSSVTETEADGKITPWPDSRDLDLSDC

One may read the Ki as the equilibrium dissociation constant of an inhibitor or competing ligand from its target. On to `CCCCCn1cc(C(=O)NC23CC4CC(CC(C4)C2)C3)c(=O)c2cccc([N+](=O)[O-])c21`, for which the Ki at Cannabinoid receptor 1 was determined as 200 nM; at Cannabinoid receptor 2, 1 nM. The Ratio Ki in the data set filed under Homo sapiens was found to be 200.
With `CCCCCn1c(=O)c(C(=O)NC23CC4CC(CC(C4)C2)C3)c(O)c2cc(Br)ccc21`, the result in the data set on Mus musculus [1] and in the data set on Mus musculus [4] was Active. The Ki on Cannabinoid receptor 1 is above 10000 nM; at Cannabinoid receptor 2, 29.4 nM. Further, the viability at 72 h, 1 µM in data set [2] is above 95%. In addition, in the data set filed under Homo sapiens, the Ratio Ki was above 340. Moreover, in the data set on Mus musculus [3], the result was inactive. Also, the inhibition result (in the data set on COS-7; in data set [5]) was “inactive” throughout.
Turning to `CCCCCn1cc(C(=O)NC23CC4CC(CC(C4)C2)C3)c(=O)c2cc(-c3ccccc3)cc(OC)c21`, the Ki was above 10000 nM at Cannabinoid receptor 1 and 430 nM at Cannabinoid receptor 2. In data set [2], the viability at 72 h, 1 µM was above 95%. For the same compound, in the data set listed under Homo sapiens, the Ratio Ki was above 23.
For `CCCCCn1cc(C(=O)NC23CC4CC(CC(C4)C2)C3)c(=O)c2cc(Br)cc(OC)c21` the same measures were above 10000 nM, 22.9 nM, above 95% and above 437.
Take `COc1cccc2c(O)c(C(=O)NC34CC5CC(CC(C5)C3)C4)cnc12`: the Ki on Cannabinoid receptor 1 is above 10000 nM; on Cannabinoid receptor 2, 3440 nM.
Consider `COc1cccc2c(=O)c(C(=O)NC34CC5CC(CC(C5)C3)C4)c[nH]c12`, for which the Ratio Ki in the data set filed under Homo sapiens was above 2.9.
As for `O=C(NC12CC3CC(CC(C3)C1)C2)c1cnc2c(-c3ccccc3)cccc2c1O`, the Ki on Cannabinoid receptor 1 is above 10000 nM; at Cannabinoid receptor 2, 220 nM. In addition, the viability at 72 h, 1 µM in data set [2] is above 95%.
For `CCCCCOc1cccc2c(O)c(C(=O)NC34CC5CC(CC(C5)C3)C4)cnc12` the same measures were 260 nM, 60 nM and above 95%.
On to `O=C(NC12CC3CC(CC(C3)C1)C2)c1c[nH]c2c(-c3ccccc3)cccc2c1=O`, for which the Ratio Ki in the data set listed under Homo sapiens turned out to be 45.
For `CCCCCn1cc(C(=O)NC23CC4CC(CC(C4)C2)C3)c(=O)c2cc(-c3ccco3)cc(OC)c21`, in the data set with Mus musculus [1], the result was Active. Moreover, the results for the inhibition constant Ki on Cannabinoid receptor 1 and at Cannabinoid receptor 2 were above 10000 nM and 8.5 nM, respectively. The viability at 72 h, 1 µM in [2] was above 95%. For the same compound, the Ratio Ki in the data set filed under Homo sapiens was above 1180. Besides, the result in the data set on Mus musculus [3] was inactive. The minimal effective dose with Mus musculus [6] turned out to be 1 mg/kg. Further, the inhibition entry (in the data set with COS-7; in data set [5]) was “inactive” in each case.
With `CCC1COc2cccc3c(=O)c(C(=O)NC45CC6CC(CC(C6)C4)C5)cn1c23` (stereo not given), the outcome in the data set with Mus musculus [1] and with Mus musculus [3] was Active. Moreover, the Ki on Cannabinoid receptor 1 is 1000 nM; at Cannabinoid receptor 2, 6.9 nM. For the same compound, in data set [2], the viability at 72 h, 1 µM was above 95%. Further, the Ratio Ki in the data set listed under Homo sapiens was found to be 145. For the same compound, the minimal effective dose in the data set with Mus musculus [6] was found to be 1 mg/kg. Also, the inhibition entry (in the data set on COS-7; in data set [5]) was “inactive” each time.
As to `CCCCc1[nH]c2ccc(-c3ccco3)cc2c(=O)c1C(=O)NC12CC3CC(CC(C3)C1)C2`, the Ki at Cannabinoid receptor 1 was above 10000 nM; at Cannabinoid receptor 2, 133 nM. Besides, in data set [2], the viability at 72 h, 1 µM was above 95%. Further, the Ratio Ki in the data set filed under Homo sapiens was above 75.
For `CCCCCn1c(=O)c(C(=O)NC23CC4CC(CC(C4)C2)C3)c(O)c2cc(-c3ccco3)ccc21` the same measures were 270 nM, 15 nM, above 95% and 18.
For `CCCCCn1cc(C(=O)NC23CC4CC(CC(C4)C2)C3)c(=O)c2cccc(C)c21` the same measures were above 10000 nM, 0.7 nM, above 95% and above 2040.
Consider `CCCCCn1c(=O)c(C(=O)NC23CC4CC(CC(C4)C2)C3)cc2ccccc21`, for which the inhibitory constant (Ki) at Cannabinoid receptor 1 is 31.3 nM; at Cannabinoid receptor 2, 0.2 nM. Also, the Ratio Ki in the data set filed under Homo sapiens was found to be 157.
As to `CCCCCn1cc(C(=O)NC23CC4CC(CC(C4)C2)C3)c(=O)c2cccc(OC)c21`, the result in the data set with Mus musculus [7] and in the data set with Mus musculus [8] was Active. For the same compound, the inhibition constant (Ki) on Cannabinoid receptor 1 is above 10000 nM; at Cannabinoid receptor 2, 0.6 nM. In data set [2], the viability at 72 h, 1 µM is above 95%. In addition, the Ratio Ki in the data set filed under Homo sapiens was above 16700. For the same compound, the inhibition entry (in the data set on COS-7; in data set [5]) was “inactive” throughout.
On to `CCCCc1[nH]c2ccc(Br)cc2c(=O)c1C(=O)NC12CC3CC(CC(C3)C1)C2`, for which the values for the Ki on Cannabinoid receptor 1 and on Cannabinoid receptor 2 were above 10000 nM and 1180 nM, respectively. Moreover, the Ratio Ki in the data set listed under Homo sapiens was above 8.
For the compound `CCCCCOc1cccc2c(=O)c(C(=O)NC34CC5CC(CC(C5)C3)C4)c[nH]c12`, the Ratio Ki in the data set listed under Homo sapiens is 4.3.

The values are drawn from ChEMBL document CHEMBL1811785, “Investigations on the 4-quinolone-3-carboxylic acid motif. 4. Identification of new potent and selective ligands for the cannabinoid type 2 receptor with diverse substitution patterns and antihyperalgesic effects in mice” (J Med Chem, 2011).
